Source: ChEMBL document CHEMBL3286203, “Reactive oxygen species (ROS) inducible DNA cross-linking agents and their effect on cancer cells and normal lymphocytes” (J Med Chem, 2014)
The source made the active and inactive calls. The rule behind the calls is not given here.

How the values were obtained:
[1] = Induction of [32P]-labeled 49-mer oligonucleotide duplex DNA 12 with GNC sequence at terminus (unknown origin) interstrand cross-linking at 50 uM after 16 hrs by PAGE in presence of H2O2
Outline: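 32P-labelled 12a (1.0 μM) annealed with 1.5 equiv of 12b in 10 mM potassium phosphate pH 7 / 100 mM NaCl (65 °C for 3 min, then slow cooling). Duplex incubated with compound (final 1 μM–5 mM), with or without H2O2, in NaCl and potassium phosphate pH 8 at room temperature for 16 h. Quenched in formamide; 20% denaturing PAGE.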

[2] = Induction of [32P]-labeled 49-mer oligonucleotide duplex DNA 12' with GNC sequence in middle (unknown origin) interstrand cross-linking at 1 mM after 12 hrs by PAGE in presence of H2O2
[3] = Induction of [32P]-labeled 49-mer oligonucleotide duplex DNA 12 interstrand cross-linking (unknown origin) at purine nucleotide site using compound radiolabeled at 5' of 12b in phosphate buffer at pH 7 at 90 degC after 30 mins by PAGE
[4] = Induction of [32P]-labeled 49-mer oligonucleotide duplex DNA 12 interstrand cross-linking (unknown origin) at purine nucleotide site using compound radiolabeled at 5' of 12a at 90 deg C after 30 mins by PAGE in presence of piperidine
Outline: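 Cross-linked duplex, with strand 12a 32P-labelled at the 5′ end, heated at 90 °C either in phosphate buffer pH 7.0 or in 1.0 M piperidine. Cleavage sites were assigned by denaturing PAGE against G + A sequencing and Fe·EDTA markers.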

[5] = Induction of apoptosis in human CLL cells at 10 uM after 24 hrs by Annexin/propidium iodide staining-based assay (reference value: 95%); assay type: functional
[6] = Induction of apoptosis in human CLL cells at 10 uM after 48 hrs by Annexin/propidium iodide staining-based assay (reference value: 91%); assay type: functional
[7] = system: HCC 2998; assay: Cytotoxicity against human HCC2998 cells after 48 hrs by SRB assay; assay type: functional; conditions: HCC 2998, 48 h
Outline: (§1)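 GI50 was determined in the NCI Developmental Therapeutics Program in vitro 60-line cancer screen. Tumour lines were maintained in RPMI 1640 containing 5% FBS and 2 mM L-glutamine. Cells were inoculated at 5000–40 000 cells/well according to each line's doubling time before drug exposure.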

[8] = system: SW-620; assay: Cytotoxicity against human SW620 cells after 48 hrs by SRB assay; assay type: functional; conditions: SW-620, 48 h
Outline: (§2)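 GI50 from the NCI-60 DTP human tumour line screen. Lines grown in RPMI 1640 with 5% fetal bovine serum and 2 mM L-glutamine, plated at 5000–40 000 cells/well according to doubling time. Incubated 48 h at 37 °C, 5% CO2.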

[9] = system: SF-268; assay: Cytotoxicity against human SF268 cells after 48 hrs by SRB assay; assay type: functional; conditions: SF-268, 48 h
Outline: (§3)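 GI50 from the NCI Developmental Therapeutics Program in vitro human tumor cell screen. Cell lines were maintained in RPMI 1640 with 5% fetal bovine serum and 2 mM L-glutamine. They were seeded at 5000–40 000 cells/well, depending on each line's doubling time, then exposed to drug for 48 h at 37 °C, 5% CO2.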

[10] = system: SF-295; assay: Cytotoxicity against human SF295 cells after 48 hrs by SRB assay; assay type: functional; conditions: SF-295, 48 h; outline: as §3
[11] = system: SF-539; assay: Cytotoxicity against human SF539 cells after 48 hrs by SRB assay; assay type: functional; conditions: SF-539, 48 h; outline: as §3
[12] = system: U-251; assay: Cytotoxicity against human U251 cells after 48 hrs by SRB assay; assay type: functional; conditions: U-251, 48 h; outline: as §2
[13] = system: SK-MEL-2; assay: Cytotoxicity against human SK-MEL-2 cells after 48 hrs by SRB assay; assay type: functional; conditions: SK-MEL-2, 48 h; outline: as §3
[14] = system: SK-MEL-28; assay: Cytotoxicity against human SK-MEL-28 cells after 48 hrs by SRB assay; assay type: functional; conditions: SK-MEL-28, 48 h; outline: as §3
[15] = system: IGROV-1; assay: Cytotoxicity against human IGROV1 cells after 48 hrs by SRB assay; assay type: functional; conditions: IGROV-1, 48 h; outline: as §1
[16] = Cytotoxicity against human OVCAR4 cells after 48 hrs by SRB assay; assay type: functional; conditions: OVCAR-4, 48 h; outline: as §3
[17] = Cytotoxicity against human OVCAR5 cells after 48 hrs by SRB assay; assay type: functional; conditions: OVCAR-5, 48 h; outline: as §3
[18] = system: 786-0; assay: Cytotoxicity against human 786-0 cells after 48 hrs by SRB assay; assay type: functional; conditions: 786-0, 48 h; outline: as §1
[19] = system: CAKI-1; assay: Cytotoxicity against human Caki1 cells after 48 hrs by SRB assay; assay type: functional; conditions: CAKI-1, 48 h; outline: as §1
[20] = system: PC-3; assay: Cytotoxicity against human PC3 cells after 48 hrs by SRB assay; assay type: functional; conditions: PC-3, 48 h; outline: as §3
[21] = system: DU-145; assay: Cytotoxicity against human DU145 cells after 48 hrs by SRB assay; assay type: functional; conditions: DU-145, 48 h; outline: as §1
[22] = system: MDA-MB-468; assay: Cytotoxicity against human MDA-MB-468 cells after 48 hrs by SRB assay; assay type: functional; conditions: MDA-MB-468, 48 h; outline: as §3
[23] = system: CLL; assay: Induction of apoptosis in human CLL cells at 10 uM by Annexin/propidium iodide staining-based assay; assay type: functional, cell-based; conditions: TDE = time-dependent effect
[24] = (§4) Induction of apoptosis in human CLL cells after 24 hrs by Annexin/propidium iodide staining-based assay; assay type: functional, cell-based
Outline: (§5)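 Primary CLL lymphocytes, Ficoll-Hypaque isolated from patient peripheral blood. Held fresh in RPMI 1640 with 10% autologous plasma. Dose–response over 24 h (n = 3). Apoptosis by annexin V–FITC/PI double staining and flow cytometry; IC50 derived from the dose–response.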

[25] = system: CLL; assay: as §4; assay type: functional, cell-based; outline: as §5
[26] = Induction of apoptosis in human lymphocytes at 10 uM after 24 to 48 hrs by Annexin/propidium iodide staining-based assay; assay type: cell-based; conditions: lymphocyte
[27] = Drug level in phosphate buffer treated with 40 mM N,N-Bis(2-chloroethyl)-4-(4,4,5,5-tetramethyl-1,3,2-dioxaborolan-2-yl)aniline after 30 mins by 1H-NMR analysis in presence of H2O2; assay type: physicochemical; conditions: 0.5 h
Outline: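 1H NMR of the boronate mustard (40 mM) with H2O2 (60 mM), 30 min after H2O2 addition. Solvent was 400 mM phosphate buffer pH 8 (50 μL) in DMSO-d6 (450 μL). Read-out is conversion to the activated product.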

[28] = system: K562; assay: Cytotoxicity against human K562 cells after 48 hrs by SRB assay; assay type: functional; conditions: K562, 48 h; outline: as §1
[29] = system: MOLT-4; assay: Cytotoxicity against human MOLT4 cells after 48 hrs by SRB assay; assay type: functional; conditions: MOLT-4, 48 h; outline: as §3
[30] = Induction of [32P]-labeled 49-mer oligonucleotide duplex DNA 12 with GNC sequence at terminus (unknown origin) interstrand cross-linking at 1 mM after 16 hrs by PAGE in presence of O2-
[31] = Induction of [32P]-labeled 49-mer oligonucleotide duplex DNA 12 with GNC sequence at terminus (unknown origin) interstrand cross-linking at 1 mM after 16 hrs by PAGE in presence of TBHP
[32] = Induction of [32P]-labeled 49-mer oligonucleotide duplex DNA 12 with GNC sequence at terminus (unknown origin) interstrand cross-linking at 1 mM after 16 hrs by PAGE in presence of OCL-

Q: Which results are given for `CC1(C)OB(c2ccc(N(CCBr)CCBr)cc2)OC1(C)C`?
A: Activity [1]: 3%; Activity [2]: 35%; Activity [3]: Active; Activity [4]: Active

Q: With `CC1(C)OB(c2ccc(N(CCBr)CCOS(C)(=O)=O)cc2)OC1(C)C` as the molecule, how does the Activity [1] read?
A: 3%

Q: And the Activity [3]?
A: Active

Q: What about the Activity [4] of the same molecule?
A: Active

Q: For `CC1(C)OB(c2ccc(N(CCCl)CCBr)cc2)OC1(C)C`, which Activity [5] is on record?
A: 90%

Q: What about the Activity [6] of the same molecule?
A: 81%

Q: What about the GI50 [7] of the same molecule?
A: 24 µM

Q: What about the GI50 [8] of the same molecule?
A: 13.9 µM

Q: What about the GI50 [9] of the same molecule?
A: 4.9 µM

Q: What about the GI50 [10] of the same molecule?
A: 2.64 µM

Q: What about the GI50 [11] of the same molecule?
A: 6.37 µM

Q: What about the GI50 [12] of the same molecule?
A: 5.07 µM

Q: What about the GI50 [13] of the same molecule?
A: 20.8 µM

Q: And the GI50 [14]?
A: 20.6 µM

Q: And the GI50 [15]?
A: 19.1 µM

Q: What about the GI50 [16] of the same molecule?
A: 14.4 µM

Q: What about the GI50 [17] of the same molecule?
A: 25.9 µM

Q: And the GI50 [18]?
A: 8.95 µM

Q: What about the GI50 [19] of the same molecule?
A: 3.52 µM

Q: What about the GI50 [20] of the same molecule?
A: 17.7 µM

Q: And the GI50 [21]?
A: 6.69 µM

Q: And the GI50 [22]?
A: 1.49 µM

Q: What about the Activity [23] of the same molecule?
A: tde

Q: What about the IC50 [24] of the same molecule?
A: 10.8 µM

Q: What about the Activity [25] of the same molecule?
A: Dose-dependent effect

Q: What about the Activity [26] of the same molecule?
A: Toxic

Q: And the Activity [1]?
A: 3%

Q: And the Drug metabolism [27]?
A: metabolite_detected

Q: What about the Activity [3] of the same molecule?
A: Active

Q: What about the Activity [4] of the same molecule?
A: Active

Q: What about the GI50 [28] of the same molecule?
A: 22.6 µM

Q: And the GI50 [29]?
A: 3.69 µM

Q: Which Activity [5] does the source give for `CC1(C)OB(c2ccc(N(CCCl)CCCl)cc2)OC1(C)C` here?
A: 93%

Q: And the Activity [6]?
A: 83%

Q: What about the GI50 [7] of the same molecule?
A: 14.9 µM

Q: And the GI50 [8]?
A: 11.3 µM

Q: And the GI50 [9]?
A: 4.61 µM

Q: What about the GI50 [10] of the same molecule?
A: 2.11 µM

Q: What about the GI50 [11] of the same molecule?
A: 5.7 µM

Q: And the GI50 [12]?
A: 3.75 µM

Q: And the GI50 [13]?
A: 22.1 µM

Q: What about the GI50 [14] of the same molecule?
A: 21 µM

Q: And the GI50 [15]?
A: 15.6 µM

Q: What about the GI50 [16] of the same molecule?
A: 17.4 µM

Q: What about the GI50 [17] of the same molecule?
A: 21.6 µM

Q: And the GI50 [18]?
A: 5.35 µM

Q: What about the GI50 [19] of the same molecule?
A: 2.78 µM

Q: What about the GI50 [20] of the same molecule?
A: 14.3 µM

Q: And the GI50 [21]?
A: 4.25 µM

Q: What about the GI50 [22] of the same molecule?
A: 1.6 µM

Q: What about the Activity [23] of the same molecule?
A: tde

Q: What about the IC50 [24] of the same molecule?
A: 9.26 µM

Q: And the Activity [25]?
A: Dose-dependent effect

Q: And the Activity [26]?
A: Toxic

Q: And the Activity [1]?
A: 3%

Q: And the Activity [2]?
A: 27%

Q: What about the Activity [30] of the same molecule?
A: 5%

Q: And the Activity [31]?
A: 1%

Q: What about the Activity [32] of the same molecule?
A: 0.9%

Q: What about the Activity [3] of the same molecule?
A: Active

Q: What about the Activity [4] of the same molecule?
A: Active

Q: And the GI50 [28]?
A: 17.2 µM

Q: And the GI50 [29]?
A: 3.48 µM

Q: Which results are given for `CC1(C)OB(c2ccc(N(CCCl)CCOS(C)(=O)=O)cc2)OC1(C)C`?
A: GI50 [7]: 14.6 µM; GI50 [8]: 11.9 µM; GI50 [9]: 5.39 µM; GI50 [10]: 2.99 µM; GI50 [11]: 4.83 µM; GI50 [12]: 0.7 µM; GI50 [13]: 21.5 µM; GI50 [14]: 15.6 µM; GI50 [15]: 13.6 µM; GI50 [16]: 13.9 µM; GI50 [17]: 22.9 µM; GI50 [18]: 6.55 µM; GI50 [19]: 3.1 µM; GI50 [20]: 15.1 µM; GI50 [21]: 4.52 µM; GI50 [22]: 1.07 µM; Activity [1]: 3%; Activity [30]: 5%; Activity [31]: 1%; Activity [32]: 0.9%; Activity [3]: Active; Activity [4]: Active; GI50 [28]: 19 µM; GI50 [29]: 3.74 µM
